Consider 15 compounds from ChEMBL document CHEMBL1240506, “Identification and development of novel inhibitors of Toxoplasma gondii enoyl reductase” (J Med Chem, 2010).

Converted amounts (≈) assume the structure as drawn. The source made the active and inactive calls. The calls are words filed in the database; no cut-off is given here.

The term inhibition denotes the drop in the measured response relative to a control, in per cent. Higher therefore signals a response far below the control. By IC50 is commonly meant the concentration that inhibits the measured activity by half. Lower therefore signals inhibition by little substance. What is called MIC50 is the lowest concentration that inhibits either 50% of growth or 50% of the strains tested, depending on the study. Low values mean greater potency, high ones weaker potency. The term MIC90 denotes an inhibitory concentration at the 90% level, which refers to growth in some studies and to a panel of isolates in others.

CYP3A4, sequence (P08684 whole entry): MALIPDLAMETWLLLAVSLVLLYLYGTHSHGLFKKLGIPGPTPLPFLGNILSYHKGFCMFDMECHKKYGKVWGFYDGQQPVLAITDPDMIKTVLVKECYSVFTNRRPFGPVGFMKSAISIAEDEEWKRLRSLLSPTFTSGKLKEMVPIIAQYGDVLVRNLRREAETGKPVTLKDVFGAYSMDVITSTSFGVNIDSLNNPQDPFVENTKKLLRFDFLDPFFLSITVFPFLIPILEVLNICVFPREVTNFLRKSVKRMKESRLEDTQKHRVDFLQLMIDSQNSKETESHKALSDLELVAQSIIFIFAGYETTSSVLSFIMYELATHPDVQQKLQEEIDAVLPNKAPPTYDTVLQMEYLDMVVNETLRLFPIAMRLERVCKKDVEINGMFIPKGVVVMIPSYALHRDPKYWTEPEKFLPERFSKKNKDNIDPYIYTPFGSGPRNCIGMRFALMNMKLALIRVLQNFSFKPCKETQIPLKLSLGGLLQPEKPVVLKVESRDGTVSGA

For the first data set, the target named is CYP2C9 (Homo sapiens, UniProt P11712). Briefly: Inhibition of CYP2C9 at 10 uM. It is filed as ADME.
CYP2C9, sequence (P11712 whole entry): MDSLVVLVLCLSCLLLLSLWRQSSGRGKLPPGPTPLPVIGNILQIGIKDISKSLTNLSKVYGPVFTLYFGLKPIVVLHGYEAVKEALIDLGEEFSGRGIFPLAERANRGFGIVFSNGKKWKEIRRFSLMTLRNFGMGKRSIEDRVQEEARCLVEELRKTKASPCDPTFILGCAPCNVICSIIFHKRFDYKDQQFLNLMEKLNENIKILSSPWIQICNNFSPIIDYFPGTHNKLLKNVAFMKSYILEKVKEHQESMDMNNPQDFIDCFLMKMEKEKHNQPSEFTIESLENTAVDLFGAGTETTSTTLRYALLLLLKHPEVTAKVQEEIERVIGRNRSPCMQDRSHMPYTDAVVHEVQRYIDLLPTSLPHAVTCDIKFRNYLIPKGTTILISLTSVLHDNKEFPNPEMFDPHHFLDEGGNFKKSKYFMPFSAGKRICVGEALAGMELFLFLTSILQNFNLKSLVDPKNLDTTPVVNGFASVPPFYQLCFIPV
Conditions: not given
The procedure, abridged:
(§1)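 Inhibition was measured against recombinant CYP450 isozymes 2C9, 2D6 and 3A4, each with compound at 10μM, and reported as percent inhibition.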
In turn, `CCCc1ccc(Oc2ccc(C#N)cc2Cl)c(O)c1` came in with an inhibition at 10 µM of over 85%.
On the same count and under the same terms, under `O=[N+]([O-])c1ccc(Oc2ccc(Cl)cc2O)c(Cl)c1` stands over 85%.

In a further data set the target is CYP2D6 (Homo sapiens, UniProt P10635). As to the kind of experiment: Inhibition of CYP2D6 at 10 uM.
CYP2D6, sequence (P10635 whole entry): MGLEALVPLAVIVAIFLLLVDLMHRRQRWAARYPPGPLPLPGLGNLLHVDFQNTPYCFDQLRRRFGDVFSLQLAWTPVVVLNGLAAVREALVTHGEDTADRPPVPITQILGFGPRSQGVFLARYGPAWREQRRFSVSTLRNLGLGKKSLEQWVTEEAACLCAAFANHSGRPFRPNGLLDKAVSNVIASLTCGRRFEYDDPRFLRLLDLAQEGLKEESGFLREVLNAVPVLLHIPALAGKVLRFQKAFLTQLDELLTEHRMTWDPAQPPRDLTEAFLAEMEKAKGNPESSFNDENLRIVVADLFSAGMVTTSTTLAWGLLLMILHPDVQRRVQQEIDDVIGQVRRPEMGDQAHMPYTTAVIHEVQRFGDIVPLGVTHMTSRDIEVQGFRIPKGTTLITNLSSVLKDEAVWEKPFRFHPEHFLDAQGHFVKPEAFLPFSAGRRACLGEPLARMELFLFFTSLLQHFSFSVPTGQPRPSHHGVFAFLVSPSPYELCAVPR
Conditions: not given
It is filed as ADME. In a few lines:
as §1
As to `CCCc1ccc(Oc2ccc(C#N)cc2Cl)c(O)c1`, the inhibition at 10 µM was under 22%.
For the compound `O=[N+]([O-])c1ccc(Oc2ccc(Cl)cc2O)c(Cl)c1`, the inhibition at 10 µM was under 22%.

The subject of a further data set is HFF. Briefly: Toxicity to HFF. It is filed as cell-based. The following applies: human. The procedure, abridged: (§2)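 Host-cell toxicity was tested on non-confluent fibroblast monolayers by 3H-thymidine incorporation, alongside visual inspection of monolayer integrity. Testing ran simultaneously with the parasite inhibition assay, and the highest concentration tested was scored.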
`CCCc1ccc(Oc2cccc(B(O)O)c2)c(O)c1` showed an Activity of over 6 µM.
The same measure, in the same setting: as for `CCCc1ccc(Oc2ccc(N)cc2)c(O)c1`, the figure is 3 µM; as for `C/C=C/C=C/C(=O)Nc1ccc(Oc2ccc(Cl)cc2O)cc1`, 6 µM; as for `CCCc1ccc(Oc2ccc([N+](=O)[O-])cc2)c(O)c1`, over 6 µM.
`Oc1cc(Cl)ccc1Oc1cccnc1` displayed an Activity of over 6 µM.
As for `CCCc1ccc(Oc2ccc([N+](=O)[O-])cc2Cl)c(O)c1`, the Activity came out at 1.5 µM.
`CCCc1ccc(Oc2ccc(C#N)cc2Cl)c(O)c1` gave an Activity of 5 µM.
On the same count and under the same terms, as for `CC(C)(C)C(=O)Oc1cc(Cl)ccc1Oc1ccc(Cl)cc1Cl`, the figure is over 6 µM; as for `O=[N+]([O-])c1ccc(Oc2ccc(Cl)cc2O)c(Cl)c1`, 4 µM.
The compound `CCCc1ccc(Oc2ccc([N+](=O)[O-])cc2[N+](=O)[O-])c(O)c1` had an Activity of under 1.5 µM.

A further data set deals with HFF. Briefly: Toxicity to HFF at highest concentration. It is filed as cell-based. Particulars: human. The procedure, abridged:
as §2
For `CCCc1ccc(Oc2cccc(B(O)O)c2)c(O)c1`, the Activity result is “Non-toxic”.
Still for that read-out and setting: under `CCCc1ccc(Oc2ccc(N)cc2)c(O)c1` stands “Non-toxic”; under `CCCc1ccc(Oc2ccc([N+](=O)[O-])cc2)c(O)c1`, “Non-toxic”; under `Oc1cc(Cl)ccc1Oc1cccnc1`, “Non-toxic”.
The same measure, in the same setting: under `CCCc1ccc(Oc2ccc([N+](=O)[O-])cc2Cl)c(O)c1` stands “Non-toxic”; under `CCCc1ccc(Oc2ccc(C#N)cc2Cl)c(O)c1`, “Non-toxic”.
Still for that read-out and setting: as for `COc1ccc(COc2ccn(Cc3ccccc3Cl)c(=O)c2)cc1`, the entry is “Non-toxic”.
Regarding `C/C=C/C=C/C(=O)Nc1ccc(Oc2ccc(Cl)cc2Cl)c(O)c1`, the Activity result is reported as “Non-toxic”.
Regarding `CC(C)(C)C(=O)Oc1cc(Cl)ccc1Oc1ccc(Cl)cc1Cl`, the Activity result is listed as “Non-toxic”.
Same read-out and setting: under `O=[N+]([O-])c1ccc(Oc2ccc(Cl)cc2O)c(Cl)c1` stands “Non-toxic”; under `CCCc1ccc(Oc2ccc([N+](=O)[O-])cc2[N+](=O)[O-])c(O)c1`, “Non-toxic”.
With `O=c1cc(OCc2ccccc2)ccn1Cc1ccccc1Cl`, the Activity entry is listed as “Non-toxic”.
The same measure, in the same setting: as for `Nc1ncccc1C(=O)Nc1cc(Cl)ccc1Oc1ccccc1`, the entry is “Non-toxic”.
`O=c1cc(OCCCn2c3ccccc3c3ccccc32)ccn1Cc1ccccc1Cl`: the Activity result was “Non-toxic”.

Test system in another data set: not listed separately
Briefly: Metabolic stability in human liver microsome assessed as compound remaining after 60 mins. It is filed as ADME. The following applies: liver microsomes, read-out: INH. In a few lines:
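Compounds were incubated with pooled human liver microsomes for 60 minutes, and the percentage of parent compound remaining was measured.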
For orientation: Liver microsomes are a subcellular fraction often used to study metabolism.
In the case of `CCCc1ccc(Oc2ccc(C#N)cc2Cl)c(O)c1`, the remaining at 1 h turned out to be 45.1%.
On the same count and under the same terms, under `O=[N+]([O-])c1ccc(Oc2ccc(Cl)cc2O)c(Cl)c1` stands 51.2%.

The target in the next data set is T1, Enoyl-acyl carrier reductase (Toxoplasma gondii, UniProt Q6UCJ9).
T1 sequence (Q6UCJ9 whole entry): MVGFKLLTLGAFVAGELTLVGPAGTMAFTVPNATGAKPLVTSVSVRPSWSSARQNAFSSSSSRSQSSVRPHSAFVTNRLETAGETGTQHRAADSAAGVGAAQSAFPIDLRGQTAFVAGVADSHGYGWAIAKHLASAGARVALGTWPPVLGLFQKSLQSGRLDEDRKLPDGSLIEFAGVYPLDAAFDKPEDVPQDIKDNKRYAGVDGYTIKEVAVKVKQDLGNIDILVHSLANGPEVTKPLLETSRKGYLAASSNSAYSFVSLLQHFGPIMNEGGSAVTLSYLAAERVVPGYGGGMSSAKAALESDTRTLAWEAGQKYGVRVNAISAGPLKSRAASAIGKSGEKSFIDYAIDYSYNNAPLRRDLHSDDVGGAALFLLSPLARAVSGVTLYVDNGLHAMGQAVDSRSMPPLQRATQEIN
As to the kind of experiment: Inhibition of Toxoplasma gondii enoyl reductase.
Conditions: not given
In a few lines: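 Recombinant TgENR (20 nM) was assayed in 100 mM Na/K phosphate pH 7.5, 150 mM NaCl and 100 μM NADH. Compounds were added in DMSO (2% final), and reactions were started at 25°C with 100 μM crotonyl-CoA. NADH consumption was followed at 340 nm.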
Compound `CCCc1ccc(Oc2cccc(B(O)O)c2)c(O)c1` displayed an IC50 of 0.174 µM.
On the same count and under the same terms, as for `CCCc1ccc(Oc2ccc(N)cc2)c(O)c1`, the figure is under 0.02 µM.
Still for that read-out and setting: under `C/C=C/C=C/C(=O)Nc1ccc(Oc2ccc(Cl)cc2O)cc1` stands over 2 µM; under `CCCc1ccc(Oc2ccc([N+](=O)[O-])cc2)c(O)c1`, under 0.02 µM.
The same measure, in the same setting: as for `Oc1cc(Cl)ccc1Oc1cccnc1`, the figure is 2.8 µM; as for `CCCc1ccc(Oc2ccc([N+](=O)[O-])cc2Cl)c(O)c1`, under 0.02 µM; as for `CCCc1ccc(Oc2ccc(C#N)cc2Cl)c(O)c1`, under 0.02 µM.
Turning to `COc1ccc(COc2ccn(Cc3ccccc3Cl)c(=O)c2)cc1`, the IC50 was over 20 µM.
Regarding `C/C=C/C=C/C(=O)Nc1ccc(Oc2ccc(Cl)cc2Cl)c(O)c1`, the IC50 was found to be 2 µM. This counts as single-digit micromolar.
For `CC(C)(C)C(=O)Oc1cc(Cl)ccc1Oc1ccc(Cl)cc1Cl`, inhibition was half-maximal at 3 µM (IC50). Compared with the last compound, the IC50 is about 1.5-fold higher.
Compound `CCCc1ccc(Oc2ccc([N+](=O)[O-])cc2[N+](=O)[O-])c(O)c1` had an IC50 of under 0.02 µM.
The same measure, in the same setting: as for `O=c1cc(OCc2ccccc2)ccn1Cc1ccccc1Cl`, the figure is over 20 µM; as for `Nc1ncccc1C(=O)Nc1cc(Cl)ccc1Oc1ccccc1`, over 20 µM.
The same measure, in the same setting: as for `O=c1cc(OCCCn2c3ccccc3c3ccccc32)ccn1Cc1ccccc1Cl`, the figure is over 2 µM.

Another data set relates to Toxoplasma gondii. Briefly: Antiparasitic activity against Toxoplasma gondii RH infected in ip dosed CD1 mouse. It is filed as functional, organism-based.
Conditions: not given
In a few lines: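 CD1 mice were infected intraperitoneally with 2000 RH (Type 1) parasites, a lethal inoculum. Inhibitors were given intraperitoneally at 10mg/kg. Read-outs were peritoneal parasite burden by microscopy at day 5 and survival up to day 5 post-infection. There were 6 mice per group.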
`CCCc1ccc(Oc2ccc(C#N)cc2Cl)c(O)c1`: the result was Active.
The same measure, in the same setting: as for `O=[N+]([O-])c1ccc(Oc2ccc(Cl)cc2O)c(Cl)c1`, the entry is “Active”.

The next data set addresses CYP3A4 (Homo sapiens, UniProt P08684). Briefly: Inhibition of CYP3A4 at 10 uM. It is filed as ADME.
Conditions: not given
In a few lines:
as §1
In turn, `CCCc1ccc(Oc2ccc(C#N)cc2Cl)c(O)c1` returned an inhibition at 10 µM of under 22%.
With `O=[N+]([O-])c1ccc(Oc2ccc(Cl)cc2O)c(Cl)c1`, the inhibition at 10 µM is under 22%.

Another data set deals with Toxoplasma gondii. As to the kind of experiment: Antiparasitic activity against Toxoplasma gondii infected in HFF after 24 hrs by [3H]uracil incorporation assay. It is filed as functional.
Conditions: not given
In a few lines:
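Human foreskin fibroblasts were infected with T. gondii tachyzoites and given 1 h to invade before inhibitors were added. Cultures ran 3 days, then 3H-uracil was added for a further day. Parasite growth was read as uracil incorporation by liquid scintillation counting. MIC50 and MIC90 are the concentrations giving 50% and 90% growth inhibition. There were 6 replicate samples per group.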
`CCCc1ccc(Oc2cccc(B(O)O)c2)c(O)c1` gave an MIC50 of 5 µM (≈ 1.36 µg/mL) and an MIC90 of 6 µM (≈ 1.63 µg/mL).
In the same order, the values of `CCCc1ccc(Oc2ccc(N)cc2)c(O)c1` are 6 µM (≈ 1.46 µg/mL) and over 6 µM.
For `C/C=C/C=C/C(=O)Nc1ccc(Oc2ccc(Cl)cc2O)cc1`, the MIC50 stood at 6 µM (≈ 1.98 µg/mL) and the MIC90 is over 6 µM.
In the case of `CCCc1ccc(Oc2ccc([N+](=O)[O-])cc2)c(O)c1`, the MIC50 was found to be 6 µM (≈ 1.64 µg/mL) and the MIC90 was over 6 µM.
Taken in the same sequence, the figures for `Oc1cc(Cl)ccc1Oc1cccnc1` were over 6 µM and over 6 µM.
In the same order, the values of `CCCc1ccc(Oc2ccc([N+](=O)[O-])cc2Cl)c(O)c1` are 4 µM (≈ 1.23 µg/mL) and 6 µM (≈ 1.85 µg/mL).
In the same order, the values of `CCCc1ccc(Oc2ccc(C#N)cc2Cl)c(O)c1` are 3 µM (≈ 0.863 µg/mL) and 5 µM (≈ 1.44 µg/mL).
With `COc1ccc(COc2ccn(Cc3ccccc3Cl)c(=O)c2)cc1`, the MIC50 was found to be 17 µM (≈ 6.05 µg/mL) and the MIC90 stood at 23 µM (≈ 8.18 µg/mL).
Taken in the same sequence, the figures for `C/C=C/C=C/C(=O)Nc1ccc(Oc2ccc(Cl)cc2Cl)c(O)c1` were 14 µM (≈ 5.1 µg/mL) and 22 µM (≈ 8.01 µg/mL).
Regarding `CC(C)(C)C(=O)Oc1cc(Cl)ccc1Oc1ccc(Cl)cc1Cl`, the MIC50 is 4 µM (≈ 1.49 µg/mL) and the MIC90 was 6 µM (≈ 2.24 µg/mL).
As to `O=[N+]([O-])c1ccc(Oc2ccc(Cl)cc2O)c(Cl)c1`, the MIC50 came out at 4 µM (≈ 1.2 µg/mL) and the MIC90 was 6 µM (≈ 1.8 µg/mL).
Taken in the same sequence, the figures for `CCCc1ccc(Oc2ccc([N+](=O)[O-])cc2[N+](=O)[O-])c(O)c1` were 2 µM (≈ 0.637 µg/mL) and 6 µM (≈ 1.91 µg/mL).
`O=c1cc(OCc2ccccc2)ccn1Cc1ccccc1Cl` came in with an MIC50 of 7 µM (≈ 2.28 µg/mL) and an MIC90 of 15 µM (≈ 4.89 µg/mL).
In the same order, the values of `Nc1ncccc1C(=O)Nc1cc(Cl)ccc1Oc1ccccc1` are 17 µM (≈ 5.78 µg/mL) and 24 µM (≈ 8.15 µg/mL).
In the same order, the values of `O=c1cc(OCCCn2c3ccccc3c3ccccc32)ccn1Cc1ccccc1Cl` are 2 µM (≈ 0.886 µg/mL) and 14 µM (≈ 6.2 µg/mL).
